Source: PubChem BioAssay
Shown are actives, neighbours in structure and some others; about 4.1% of the full set was active somewhere.
Apaf1 inhib = inhibitors of human Apaf-1 apoptosome, primary screen, biochemical, DEVD-Rh110 fluorescence, uHTS. inhibition, % at 20 µM. reconstituted apoptosome caspase-3 activity. hit rate 0.71% among 330,000. Apoptotic protease-activating factor 1 (Homo sapiens), O14727. AID 489030, 2010; active = inhibition of at least 40% at 20 µM
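Assay system – apoptosome proteins · Medium – Hepes buffer, pH 7.5 · Also added – cytochrome c with DEVD-Rh110 · Timing – 30 min compound preincubation, 50 min activation, room temperature · Detection – Rh110 fluorescence, excitation 480 nm, emission 540 nm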
Mdm2 MdmX PPI = inhibitors of human Mdm2-MdmX association, primary screen, cell-based, luminescence, split luciferase, SaOS-2, uHTS; inhibition, % at 8 µM; Protein Mdm4 (Homo sapiens) + E3 ubiquitin-protein ligase Mdm2 (Homo sapiens), …; AID 485346, 2010; hit rate 3% among 330,000; SaOS-2 split-luciferase Mdm2/MdmX complementation;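 active = inhibition of at least 50% at 8 µM in the primary screen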
UBC13 inh = UBC13 polyubiquitin chain formation inhibitors, primary screen, biochemical, TR-FRET, uHTS; Ubiquitin-conjugating enzyme E2 N (Homo sapiens), P61088; inhibition, % at 20 µM; hit rate 0.47% among 330,000; AID 485273, 2010; in the data active = inhibition above about 45%, passing the limit was not always enough; inconclusive = no clear call, values can overlap the other calls
UPR XBP1 act = activators of adaptive XBP1 UPR arm, primary screen, cell-based, CHO-XBP1 luciferase reporter, luminescence, uHTS | IRE1-XBP1 UPR activation; percent of tunicamycin response, DMSO as zero | activation, % at 20 µM | hit rate 0.33% among 330,000 | AID 463104, 2010;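 active = versus positive control, 20 µM dose yields 30% or more activation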
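Material – CHO cell line with stable XBP1 luciferase reporter · Buffer or medium – F12 plus 10% FBS · Compound – single point, 20 µM final compound, 1% DMSO · Schedule – 16-18 h cell attachment at 37 °C, then 6 h compound exposure · Signal – Steady-Glo luminescence read · Benchmarks – high control tunicamycin 10 µg/mL final, low control DMSO vehicle only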
CHOP UPR activ = activators of apoptotic CHOP UPR arm, primary screen, cell-based, CHO-CHOP luciferase reporter, luminescence, uHTS; UPR activation; percent of tunicamycin response over DMSO baseline; activation, % at 10 µM; hit rate 0.34% among 330,000;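 active = at 10 µM dose, activation of 40% or more, normalized to positive control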
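System: CHO-CHOP luciferase reporter cell line | Buffer or medium: F12 medium containing 10% fetal bovine serum | Doses: One dose, 10 µM in 0.5% DMSO | Times: 6 h compound exposure at 37 °C after overnight seeding | Signal: Luciferase luminescence | Read-out: % activation vs tunicamycin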
Mdm2-MdmX conf = Mdm2-MdmX complex disruptors, retested hits, confirmation, luminescence, single concentration. hit rate 55% among 10,000. Mdm2-MdmX binding, luminescent assay. inhibition, % at 8 µM. shares compounds with Mdm2 MdmX PPI; in the data active = inhibition above about 40%
FLuc counter = full-length luciferase signal inhibition, confirmation, counter-screen for Mdm2/MdmX interaction inhibitor project, cell-based, single concentration, SaOS-2; shares compounds with Mdm2 MdmX PPI; SaOS-2 full-length luciferase counterscreen, luminescence; inhibition, % at 8 µM; hit rate 77% among 6,200; AID 504607, 2011;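 active = mean inhibition at 8 µM reaching about 37%, which flags the compound as non-specific, limit read from the data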;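 note: p53-null SaOS-2 cells with luciferase driven by a doxycycline-inducible promoter; compound on cells about two nights before reading with doxycycline added after day one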
Large screens that a line does not name were inactive (follow-up assays come after a bar, where shown).

CCc1nnc(NC(=O)CSc2nc(-c3ccccc3)cc(-c3ccc(F)cc3)c2C#N)s1	none
CCCCNc1nc(-c2ccccc2)c(C(=O)OCC)cc1C#N	none
O=C(CCn1cnc(-c2ccccc2)c1-c1ccccc1)N/N=C/c1ccccc1O	Mdm2 MdmX PPI 75.8 | Mdm2-MdmX conf 68.5 | FLuc counter inactive
Cc1c(C(=O)N(C)Cc2nc3ccccc3c(=O)[nH]2)oc2ccccc12	none
CN(C)CCNC(=O)/C(=C/c1ccc(-c2ccc(Cl)cc2Cl)o1)NC(=O)c1ccccc1	Mdm2 MdmX PPI 100.2 | Mdm2-MdmX conf 99.9 | FLuc counter inactive
COc1ccc(C(=O)Oc2ccc(C(=S)N3CCCC3)cc2)cc1OC	none
CC(C)c1ccc(NC(=O)c2ccc(NC3=NC4CS(=O)(=O)CC4S3)cc2)cc1 (configuration not stated)	none
CC(NC(=O)Nc1ccccc1O)(C(F)(F)F)C(F)(F)F	none
COc1ccc2[nH]c3c(c2c1)CCN1C(=O)C(CC(=O)NCCN2CCOCC2)C[C@H](C(=O)N2CCOCC2)[C@@]31CCC1CCCC1 (some centres not stated)	Mdm2 MdmX PPI 66.5 (no result: UBC13 inh) | Mdm2-MdmX conf inactive
CCn1cc([N+](=O)[O-])c(C(=O)N2N=C(c3ccc(Cl)c(Cl)c3)CC2c2ccccc2O)n1 (configuration not stated)	Mdm2 MdmX PPI 71 | Mdm2-MdmX conf 42 | FLuc counter 71
O=C(N/N=C/c1ccco1)c1cccc(N2CCCC2=O)c1	none
O=C(N[C@@H](Cc1ccccc1)C(=O)OCc1ccccc1)c1nc[nH]c1C(=O)N1CCN(c2ccccc2)CC1	Mdm2 MdmX PPI 65 | Mdm2-MdmX conf inactive
O=C(CCl)N=c1sccn1Cc1ccccc1Cl	Mdm2 MdmX PPI 99 | Mdm2-MdmX conf 99 | FLuc counter 51
N=C1SCC(=O)N1c1ncc(Cc2ccc(F)cc2)s1	none
CC(CCCN(C)C)C(Cc1ccccc1)c1ccccc1 (configuration not stated)	none
COc1ccc(C2(c3ccc(OC)cc3)NC(=O)N(CC(=O)Nc3ccccc3C(F)(F)F)C2=O)cc1	none
O=C(N[C@@H]1C/C=C\C[C@@H](CC(=O)N(CCO)Cc2ccccc2)C(=O)NC[C@H](c2ccccc2)OC1=O)OCC1c2ccccc2-c2ccccc21	Mdm2 MdmX PPI 61 | Mdm2-MdmX conf inactive
Cc1cccc(C(=O)NC(C(=O)Nc2nc(-c3ccccn3)cs2)C(C)C)c1 (configuration not stated)	Mdm2 MdmX PPI 74 | Mdm2-MdmX conf 57 | FLuc counter inactive
Cc1cc(C)cc(S(=O)(=O)c2cn(C)c3cc(N4CCN(C)CC4)c(F)cc3c2=O)c1	Mdm2 MdmX PPI 96.4 | Mdm2-MdmX conf inactive
CCn1c(=O)c(C(=O)CN2CCN(S(=O)(=O)c3ccc(C)cc3C)CC2)c(N)n(Cc2ccccc2)c1=O	Mdm2 MdmX PPI 52.7 | Mdm2-MdmX conf 42.6 | FLuc counter 75.1
Cc1cccc(OCC(=O)Nc2cccc(-c3nnc(-c4ccccc4)o3)c2)c1C	none
COc1ccc(N/N=C(/C)c2cnnc(-c3ccccc3)n2)cc1	Mdm2 MdmX PPI 79 | Mdm2-MdmX conf inactive
Cc1ccc(N/N=C(\C#N)C(N)=S)cc1C	Mdm2 MdmX PPI 64 | Mdm2-MdmX conf 53 | FLuc counter 72
COc1cc(/C=N/Nc2nc3ccccc3[nH]2)cc(OC)c1O	none
NC(=O)N/N=C/c1c(Sc2nnnn2-c2ccccc2)nc2ccccn2c1=O	Mdm2 MdmX PPI 62 | Mdm2-MdmX conf 50 | FLuc counter inactive
